In data set [1] the target is T1, Ribosomal protein S6 kinase beta-1 (Homo sapiens, UniProt P23443). As to the kind of experiment: Inhibition of p70S6K after 3 hrs by luciferase based chemiluminescence assay.
Data set [2] addresses T2, RAC-alpha serine/threonine-protein kinase (Homo sapiens, UniProt P31749). As to the kind of experiment: Inhibition of AKT1 after 3 hrs by luciferase based chemiluminescence assay.
Data set [3] has as its target T1, Ribosomal protein S6 kinase beta-1. Kind of data set: Inhibition of p70S6K-mediated ribosomal protein S6 phosphorylation in human A549 cells after 3 hrs by chemiluminescence assay. It counts as cell-based. In outline:
(§1)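 A549 or PC-3 cells seeded at 7.5 × 10³ cells/well in DMEM with heat-inactivated 10% FBS, 1% penicillin–streptomycin, 1% non-essential amino acids, grown 48 h at 37 °C, 5% CO₂. Treated 3 h with compound at 1.2–300 nM, triplicate, 0.2% DMSO final. Fixed in 4% formaldehyde, blocked, probed with anti-phospho-S6 (Ser240/244) and anti-total-S6 overnight at 4 °C, chemiluminescent read-out.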

Data set [4] has the same target. As to the kind of experiment: Inhibition of p70S6K-mediated ribosomal protein S6 phosphorylation in human PC3 cells after 3 hrs by chemiluminescence assay. Format: cell-based, PC-3. In outline:
as §1

A short description of data set [5]: Drug metabolism in mouse liver microsomes at 15 uM after 30 mins. It counts as ADME, Microsome. To be noted: read-out: Drug metabolism. In outline: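 Mouse liver microsomes at 0.5 mg/mL, incubated 30 min with compound at 15 µM; value reported as % conversion.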
Data set [6] addresses T2, RAC-alpha serine/threonine-protein kinase. Kind of data set: Inhibition of AKT1-mediated GSK3beta phosphorylation in human PC3 cells after 3 hrs by chemiluminescence assay. It counts as cell-based, PC-3. In outline: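 PC-3 cells seeded at 7.5 × 10³ cells/well, grown 24 h, then serum-starved 24 h. Compound treatment 3 h in triplicate (0.2% DMSO final), followed by 100 ng/ml IGF1 for 30 min. Fixed and processed as a cell ELISA using anti-phospho-GSK3β (S9) and anti-total-GSK3β antibodies, chemiluminescent read-out.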

In a further data set the test system is PC-3. Kind of data set: Anticancer activity against human PC3 prostate tumor cell xenografted model at 100 mg/kg, po qd for 15 days. Format: functional. To be noted: PC-3, 360 h, read-out: TGI.
Data set [7] can be described thus: Clearance in rat at 5 mg/kg. Particulars: in vivo. Also on record: dose 5 mg/kg. Format: ADME, organism-based.
Data set [8] is described as follows: Volume of distribution in rat at 5 mg/kg. Format: ADME, organism-based. Also on record: dose 5 mg/kg. To be noted: in vivo.
A short description of data set [9]: Half life in rat at 5 mg/kg, iv. It counts as ADME, organism-based. Also on record: dose 5 mg/kg, route intravenous. Particulars: in vivo.
The nature of data set [10]: Half life in rat at 5 mg/kg, po. Also on record: dose 5 mg/kg, route oral. It counts as ADME, organism-based. Particulars: in vivo.
A short description of data set [11]: Oral bioavailability in rat at 5 mg/kg. It counts as ADME, organism-based. Particulars: in vivo.
Data set [12] in a line: Cmax in rat at 5 mg/kg, iv. Format: ADME, organism-based. Also on record: dose 5 mg/kg, route intravenous. Particulars: in vivo.
Data set [13] can be described thus: Cmax in rat at 5 mg/kg, po. It counts as ADME, organism-based. Also on record: dose 5 mg/kg, route oral. Particulars: in vivo.
For data set [14], the system named is Rattus norvegicus. As to the kind of experiment: Dose normalized AUC in rat at 5 mg/kg, iv. It counts as ADME, organism-based. Also on record: dose 5 mg/kg, route intravenous. Particulars: in vivo.
For data set [15], the system named is Rattus norvegicus. Kind of data set: Dose normalized AUC in rat at 5 mg/kg, po. Format: ADME, organism-based. Also on record: dose 5 mg/kg, route oral. Particulars: in vivo.
The nature of data set [16]: Plasma concentration in mouse at 100 mg/kg after 1 hr. It counts as ADME, organism-based. Also on record: dose 100 mg/kg. Put shortly: (§2)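 Mouse plasma levels measured 1 and 4 h after a 100 mg/kg dose.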
A short description of data set [17]: Plasma concentration in mouse at 100 mg/kg after 4 hrs. Format: ADME, organism-based. Also on record: dose 100 mg/kg. In outline: as §2
Data set [18] is described as follows: Clearance in rat at 2.5 mg/kg. It counts as ADME, organism-based. Also on record: dose 2.5 mg/kg. Particulars: in vivo.
A short description of data set [19]: Volume of distribution in rat at 2.5 mg/kg. Format: ADME, organism-based. Also on record: dose 2.5 mg/kg. To be noted: in vivo.
The nature of data set [20]: Half life in rat at 2.5 mg/kg, iv. It counts as ADME, organism-based. Also on record: dose 2.5 mg/kg, route intravenous. Particulars: in vivo.
Data set [21] in a line: Half life in rat at 2.5 mg/kg, po. Format: ADME, organism-based. Also on record: dose 2.5 mg/kg, route oral. To be noted: in vivo.
A short description of data set [22]: Oral bioavailability in rat at 2.5 mg/kg. It counts as ADME, organism-based. To be noted: in vivo.
The nature of data set [23]: Cmax in rat at 2.5 mg/kg, iv. Format: ADME, organism-based. Also on record: dose 2.5 mg/kg, route intravenous. Particulars: in vivo.
Data set [24] is described as follows: Cmax in rat at 2.5 mg/kg, po. Format: ADME, organism-based. Also on record: dose 2.5 mg/kg, route oral. To be noted: in vivo.
For data set [25], the system named is Rattus norvegicus. As to the kind of experiment: Dose normalized AUC in rat at 2.5 mg/kg, iv. It counts as ADME, organism-based. Particulars: in vivo. Also on record: dose 2.5 mg/kg, route intravenous.
The subject of data set [26] is Rattus norvegicus. Kind of data set: Dose normalized AUC in rat at 2.5 mg/kg, po. Format: ADME, organism-based. Also on record: dose 2.5 mg/kg, route oral. To be noted: in vivo.
Data set [27] in a line: Plasma concentration in mouse at 30 mg/kg after 4 hrs. Also on record: dose 30 mg/kg. It counts as ADME, organism-based.

Molecules are shown by their SMILES.

T2 sequence (P31749 whole entry): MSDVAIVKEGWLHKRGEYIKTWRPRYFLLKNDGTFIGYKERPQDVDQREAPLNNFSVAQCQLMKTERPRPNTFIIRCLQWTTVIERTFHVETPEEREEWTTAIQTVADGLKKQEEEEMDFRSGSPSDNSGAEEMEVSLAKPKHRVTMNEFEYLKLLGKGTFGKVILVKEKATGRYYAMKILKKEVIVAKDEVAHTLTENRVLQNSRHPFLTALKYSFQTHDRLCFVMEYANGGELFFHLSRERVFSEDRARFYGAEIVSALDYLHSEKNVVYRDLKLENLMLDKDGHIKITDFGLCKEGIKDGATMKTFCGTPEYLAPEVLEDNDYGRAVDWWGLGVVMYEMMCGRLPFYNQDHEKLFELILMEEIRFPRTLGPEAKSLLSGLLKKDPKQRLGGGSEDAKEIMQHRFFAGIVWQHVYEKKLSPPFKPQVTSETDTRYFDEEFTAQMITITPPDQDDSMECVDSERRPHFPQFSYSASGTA
T1 sequence (P23443 whole entry): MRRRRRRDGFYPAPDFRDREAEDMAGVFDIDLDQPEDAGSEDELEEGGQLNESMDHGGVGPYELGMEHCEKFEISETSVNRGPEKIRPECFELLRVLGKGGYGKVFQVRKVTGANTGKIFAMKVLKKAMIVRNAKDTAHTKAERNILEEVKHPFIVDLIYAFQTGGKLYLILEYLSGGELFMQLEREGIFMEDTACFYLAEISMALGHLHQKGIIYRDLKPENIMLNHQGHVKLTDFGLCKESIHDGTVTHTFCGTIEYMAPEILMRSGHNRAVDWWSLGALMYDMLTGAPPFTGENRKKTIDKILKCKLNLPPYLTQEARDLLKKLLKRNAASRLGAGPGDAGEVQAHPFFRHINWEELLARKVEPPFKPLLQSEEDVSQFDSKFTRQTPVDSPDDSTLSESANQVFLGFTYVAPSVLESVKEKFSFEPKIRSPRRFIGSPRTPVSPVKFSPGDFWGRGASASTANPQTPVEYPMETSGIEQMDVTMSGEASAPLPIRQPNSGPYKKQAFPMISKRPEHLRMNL

Consider `CCc1n[nH]c2ncnc(N3CCN(c4cc(Cl)cc(NCCN5CCCC5)c4C)CC3)c12`, for which the IC50 in data set [1] was found to be 3 nM; in data set [2] it was 434 nM; in data set [3], 80 nM; in data set [4], 832 nM; in data set [6] it was 3590 nM. Also, the metabolised at 0.5 h, 15 µM in data set [5] turned out to be 18%.
As for `CCc1n[nH]c2ncnc(N3CCN(c4cc(Cl)cc(NCCN(C)C)c4C)CC3)c12`, the IC50 in data set [1] came to 2 nM; in data set [3] it was 45 nM; in [4], 211 nM; in data set [6], 9030 nM. Further, in [5], the metabolised at 0.5 h, 15 µM is 29%. For the same compound, in the data set on PC-3, the inhibition in vivo at 100 mg/kg was found to be 49%.
`Cc1c(NCCN(C)C)cc(Cl)cc1N1CCN(c2ncnc3[nH]nc(Br)c23)CC1`: the half-inhibitory concentration (IC50) was found to be 2 nM in [1], 43 nM in data set [3], 141 nM in data set [4] and 4280 nM in [6]. In data set [5], the metabolised at 0.5 h, 15 µM was 50%.
Turning to `Cc1c(NCCN2CCCC2)cc(Cl)cc1N1CCN(c2ncnc3[nH]nc(Br)c23)CC1`, the IC50 in data set [1] is 2 nM; in [2] it was 42 nM; in data set [3], 94 nM; in [4] it was 446 nM; in [6], 1270 nM. Further, in [5], the metabolised at 0.5 h, 15 µM stood at 19%.
For `CCOc1cc(NCCN2CCCC2)c(C)c(N2CCN(c3ncnc4[nH]nc(Br)c34)CC2)c1`, the IC50 came to 2 nM in data set [1], 56 nM in data set [2], 197 nM in data set [3] and 9070 nM in data set [6].
With `Cc1c(NCCN2CCCC2)cc(OCC(C)C)cc1N1CCN(c2ncnc3[nH]nc(Br)c23)CC1`, the IC50 came out at 1 nM in data set [1]; 9 nM in data set [2]; 37 nM in data set [3]; 214 nM in [4]; 700 nM in data set [6]. The clearance in data set [7] is 79.5 mL/min/kg. Also, the Vd in [8] is 14.7 L/kg. For the same compound, the half-life is 2.5 h in data set [9] and 1.7 h in [10]. Moreover, in data set [11], the bioavailability is 13%. The results for the Cmax in data set [12] and in data set [13] were 1150 nM and 70 nM, respectively. Further, the AUC/dose was found to be 0.35 µM·kg·h/mg in the data set with Rattus norvegicus [14] and 0.05 µM·kg·h/mg in the data set with Rattus norvegicus [15]. For the same compound, the concentration at 1 h in [16] stood at 1200 nM. Besides, the concentration at 4 h in data set [17] was determined as 1300 nM.
Consider `Cc1c(NCCN2CCCC2)cc(C(=O)Nc2ccccc2)cc1N1CCN(c2ncnc3[nH]nc(Br)c23)CC1`, for which the IC50 in data set [1] came to 1 nM; in data set [2] it was 13 nM; in data set [3], 14 nM; in data set [4] it was 190 nM; in data set [6], 7810 nM.
In the case of `Cc1c(NCCN2CCCC2)cc(COCC(F)(F)F)cc1N1CCN(c2ncnc3[nH]nc(Br)c23)CC1`, the IC50 was 2 nM in [1]; 8 nM in [2]; 17 nM in data set [3]; 66 nM in data set [4]; 730 nM in [6]. This compound also showed a clearance in data set [18] of 63.5 mL/min/kg. This compound also came in with a Vd in data set [19] of 9.7 L/kg. In addition, the figures for the half-life in data set [20] and in [21] were 2.1 h and 1.4 h, respectively. Moreover, in data set [22], the bioavailability amounted to 11%. The Cmax in [23] was 390 nM; in data set [24], 20 nM. For the same compound, the figures for the AUC/dose in the data set with Rattus norvegicus [25] and in the data set with Rattus norvegicus [26] were 0.43 µM·kg·h/mg and 0.05 µM·kg·h/mg, respectively. Further, in data set [16], the concentration at 1 h worked out at 1200 nM. In [17], the concentration at 4 h was found to be 1200 nM.
`Cc1c(NCCN2CCCC2)cc(CCC(C)(C)C)cc1N1CCN(c2ncnc3[nH]nc(Br)c23)CC1`: the half-inhibitory concentration (IC50) in data set [1] turned out to be 2 nM; in data set [2] it was 7 nM; in data set [3], 116 nM; in data set [4] it was 203 nM; in [6], 1980 nM.
Regarding `Cc1noc(-c2cc(NCCN3CCCC3)c(C)c(N3CCN(c4ncnc5[nH]nc(Br)c45)CC3)c2)n1`, the IC50 in data set [1] amounted to 1 nM; in [2] it was 6 nM; in data set [3], 13 nM; in data set [4], 47 nM; in data set [6], 665 nM. For the same compound, in [18], the clearance was 73 mL/min/kg. This compound registered a Vd in data set [19] of 14.2 L/kg. Moreover, the half-life in data set [20] is 2.4 h; in [21], 2.9 h. In addition, the bioavailability in data set [22] is 10%. In addition, the results for the Cmax in [23] and in data set [24] were 370 nM and 10 nM, respectively. Moreover, the AUC/dose was 0.45 µM·kg·h/mg in the data set on Rattus norvegicus [25] and 0.05 µM·kg·h/mg with Rattus norvegicus [26]. The same compound showed a concentration at 1 h in data set [16] of 300 nM. Moreover, the concentration at 4 h in data set [27] turned out to be 100 nM.
Turning to `COC(=O)c1cc(NCCN2CCCC2)c(C)c(N2CCN(c3ncnc4[nH]nc(Br)c34)CC2)c1`, the IC50 came to 2 nM in [1]; 5 nM in data set [2]; 44 nM in data set [3]; 52 nM in data set [4]; 1840 nM in [6].
With `CCC(=O)c1cc(NCCN2CCCC2)c(C)c(N2CCN(c3ncnc4[nH]nc(Br)c34)CC2)c1`, the IC50 in [1] worked out at 1 nM; in data set [2], 5 nM; in data set [3], 18 nM; in data set [4], 25 nM; in data set [6], 976 nM. In addition, in [7], the clearance is 49 mL/min/kg. This compound yielded a Vd in [8] of 10.5 L/kg. Also, the half-life in data set [9] was 3.1 h; in data set [10], 2.9 h. The compound also yielded a bioavailability in data set [11] of 28%. Also, the Cmax was determined as 1440 nM in data set [12] and 140 nM in data set [13]. Moreover, the AUC/dose was 0.56 µM·kg·h/mg with Rattus norvegicus [14] and 0.15 µM·kg·h/mg in the data set on Rattus norvegicus [15]. The concentration at 1 h in [16] is 2000 nM. Moreover, the concentration at 4 h in data set [17] stood at 2000 nM.

Source of the values: ChEMBL document CHEMBL2016487, “Pyrazolopyrimidines as dual Akt/p70S6K inhibitors” (Bioorg Med Chem Lett, 2012).
